Compound activity as filed in PubChem.
HNF4A DNA FP: change in binding of human HNF4A to DNA, primary screen, biochemical, fluorescence polarization, FITC-DNA. 1 h. Hepatocyte nuclear factor 4-alpha (Homo sapiens), P41235. hit rate 0.3% among 360,000. AID 1224865, 2016. activity change, % at 10 µM; in the data active = activity change above about 30%, passing the limit was not always enough
Rpn11 block: Rpn11 (PSMD14) deubiquitinase inhibitors, primary screen, biochemical, fluorescence polarization, uHTS. 26S proteasome non-ATPase regulatory subunit 14 (Homo sapiens), O00487. human 26S proteasome, Ub4-pepOG fluorescence polarization; 20S core pre-blocked with epoxomicin. inhibition, % at 20 µM. hit rate 0.59% among 360,000;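 active = inhibition at 20 µM, scaled to each plate's controls, above about 33%, limit read from the data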
Target sequence (O00487 whole entry, looked up): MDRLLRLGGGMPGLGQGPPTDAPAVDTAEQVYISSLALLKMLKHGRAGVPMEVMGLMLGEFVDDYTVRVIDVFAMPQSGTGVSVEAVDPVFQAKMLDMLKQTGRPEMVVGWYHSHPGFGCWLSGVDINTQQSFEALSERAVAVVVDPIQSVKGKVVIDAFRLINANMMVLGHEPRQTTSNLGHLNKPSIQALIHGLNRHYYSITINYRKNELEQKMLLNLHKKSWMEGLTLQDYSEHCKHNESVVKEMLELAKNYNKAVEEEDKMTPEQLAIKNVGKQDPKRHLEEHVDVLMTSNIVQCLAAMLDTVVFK
SENP1 FRET inh: human SENP1 catalytic domain inhibitors, primary screen, biochemical, FRET, uHTS | Sentrin-specific protease 1 (Homo sapiens), Q9P0U3 | recombinant SENP1 catalytic domain, CyPet-SUMO1-YPet FRET cleavage | inhibition, % at 10 µM | hit rate 0.21% among 360,000 | AID 624204, 2012;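 active = inhibition at least 30% at 10 µM, raw YFP signal under a set limit, fluorescence ratio 0.5 to 1.5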
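material = recombinant human SENP1 catalytic domain, His6-tagged | quantity = 20 pM enzyme | reagent = 25 nM SUMO1 FRET substrate | compound dosing = 10 µM single point, 0.5% DMSO | timing = 50 min enzyme reaction, room temperature, light-protected | detection = FRET, CFP and YFP emission | control set = no-enzyme low, enzyme-DMSO high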
CSN deneddyl inh: inhibitors of CSN-mediated cullin deneddylation, primary screen, biochemical, fluorescence polarization, uHTS | AID 651999, 2013 | hit rate 0.38% among 360,000 | Purified CSN, SCF-Nedd8-OG deneddylation | inhibition, % at 12.5 µM | COP9 signalosome complex subunit 5 (Homo sapiens), Q92905;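 active = pattern-corrected inhibition above about 35%, with an unprinted fluorescence ratio check between 0.5 and 1.5, limit read from the data, passing the limit was not always enough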
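Assay system: Purified human Csn5 enzyme expressed in HEK293T cells | Amount: Enzyme 0.24 nM | Measured by: Fluorescence polarization readout | Medium: Tris/NaCl/DTT buffer, pH 7.5 | Compound dosing: One concentration, 12.5 µM, 0.25% DMSO | Times: 90 min incubation of compound, enzyme and substrate at room temperature | Control set: no-enzyme wells high, enzyme-with-substrate wells low | Read-out: % inhibition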
TPT1 inh: Candida albicans TPT1 enzyme inhibitors, primary screen, biochemical, fluorescence polarization; hit rate 0.81% among 300,000; recombinant caTPT1, FP RNA substrate dephosphorylation; inhibition, % at 5 µM;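 active = inhibition above the mean of all tested compounds plus 3 SD, set per screening campaign, cut at about 24% in these data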
SENP1 inh conf: human SENP1 catalytic domain inhibitors, confirmation, biochemical, FRET endpoint, single concentration; shares compounds with SENP1 FRET inh; recombinant SENP1, CyPet-SUMO1-YPet FRET cleavage; inhibition, % at 10 µM; hit rate 34% among 520; in the data active = inhibition mostly above about 35%, no sharp cut-off; inactive = mostly below about 32%
SENP1 kin conf: human SENP1 catalytic domain inhibitors, confirmation, biochemical, kinetic FRET, single concentration. hit rate 26% among 520. inhibition, % at 10 µM. shares compounds with SENP1 FRET inh. recombinant SENP1, CyPet-SUMO1-YPet FRET kinetic cleavage; in the data active = inhibition mostly above about 32%, no sharp cut-off; inactive = mostly below about 29%
Of the large screens only hits and unclear results are named; the others gave an inactive call (follow-up assays come after a bar, where shown). Sampled rows, rich in hits. Any-hit rate of the full collection: about 1.6%.

CN(Cc1ccccc1)C(=O)COc1cccnc1[N+](=O)[O-]	none
Cc1ccc(C)c(N/C=C(\C#N)c2nc3ccccc3o2)c1	none
O=C(c1ccco1)N1CCN(c2ccc([N+](=O)[O-])cn2)CC1	none
Cc1[nH]c2ccccc2c1/C=N/Nc1ccccc1[N+](=O)[O-]	none
COc1ccc([C@H]2CC(=O)C=C(c3cccc(Cl)c3O)C2)cc1OC	SENP1 FRET inh 33 (no result: TPT1 inh) | SENP1 inh conf 74 | SENP1 kin conf 62
CCN(CC)c1ccc(N=Nc2nn(C)c(C)c2[N+](=O)[O-])cc1	none
CCCNC(=O)c1ccc(C2SCC(=O)N2Cc2ccccc2)cc1 (centres undefined)	none
Cc1cc(C)n2c(NC3CCCC3)c(-c3cccnc3)nc2n1	SENP1 FRET inh 32 (no result: Rpn11 block, TPT1 inh) | SENP1 inh conf inactive | SENP1 kin conf inactive
COCCNC(=O)C1(C)CCCN(CCS(=O)(=O)c2ccc(C)cc2)C1 (centres undefined)	none (no result: TPT1 inh)
Cc1nc(-c2cccc(NC(=O)c3cc4cc(Br)ccc4oc3=O)c2)cs1	SENP1 FRET inh 38 | SENP1 inh conf inactive | SENP1 kin conf inactive
CC(C)CNC(=O)c1ccc(C2SCC(=O)N2Cc2ccccc2)cc1 (centres undefined)	SENP1 FRET inh 46 | SENP1 inh conf 35 | SENP1 kin conf inactive
Brc1ccccc1/C=N/Nc1ccccn1	SENP1 FRET inh 44 | SENP1 inh conf inactive | SENP1 kin conf inactive
CC(C)C(=O)Nc1ccc(NC(=S)NC(=O)c2cc3ccccc3o2)cc1	none
CCOC(=O)CSc1nc2cc(C)ccc2cc1C#N	SENP1 FRET inh 55 | SENP1 inh conf inactive | SENP1 kin conf inactive
COc1ccc2sc(/C=C/c3ccccc3O)[n+](C)c2c1	HNF4A DNA FP 51, SENP1 FRET inh 39 (not shown: Rpn11 block, TPT1 inh) | SENP1 inh conf 58 | SENP1 kin conf 40
COc1ccc(/C(N)=N/OC(=O)C2CCCCC2)cc1	none
Cc1ccc(/C=C/C(=O)c2ccccc2O)cc1	none
CCOc1ccc(NC(=O)c2ccc(Br)o2)c([N+](=O)[O-])c1	SENP1 FRET inh 32 (not shown: Rpn11 block) | SENP1 inh conf inactive | SENP1 kin conf inactive
COc1ccc(/C=C2\SC(=S)N(CCC(=O)Nc3ccc(O)cc3)C2=O)cc1	none
O=C(Nc1cc2c(cc1Cl)-c1ccc([N+](=O)[O-])cc1C2=NO)C(F)(F)F	SENP1 FRET inh 85 (no result: TPT1 inh) | SENP1 inh conf 57 | SENP1 kin conf 36
c1ccc(CN2CCC3CC2c2c3cccc2N2CCOCC2)cc1 (centres undefined)	none (no result: TPT1 inh)
COc1ccc(-c2nc3ncccn3c2Nc2ccccc2)cc1	SENP1 FRET inh 37 | SENP1 inh conf inactive | SENP1 kin conf inactive
O=C(N1CCOCC1)N1CCC(n2nnc3cc(F)ccc32)CC1	SENP1 FRET inh 30 | SENP1 inh conf inactive | SENP1 kin conf inactive
OC(c1ccc(F)cc1)c1nc(-c2cccc(C(F)(F)F)c2)cs1 (centres undefined)	none (no result: TPT1 inh)
Cn1c(/C(C#N)=C(\O)c2ccc([N+](=O)[O-])s2)nc2ccccc21	SENP1 FRET inh 46 | SENP1 inh conf inactive | SENP1 kin conf inactive
Cc1nc2cc(NCc3ccc(Cl)cc3)ccc2n1C	SENP1 FRET inh 31 | SENP1 inh conf inactive | SENP1 kin conf inactive
COc1ccc(OC)c(CCNC(=O)c2ccc3c(=O)[nH]c4c(C(=O)NC(C)C)sc(=S)n4c3c2)c1	SENP1 FRET inh 50 | SENP1 inh conf 41 | SENP1 kin conf 40
